From ChEMBL document CHEMBL1133632, “A new class of antituberculosis agents” (2000) come the findings set out here.

Structures are written as SMILES. Converted amounts (≈) assume the structure as drawn.

In the first test the test system is Mycobacterium tuberculosis. The test can be described thus: Activity against Mycobacterium tuberculosis (H37Rv) using the standard BACTEC radiometric growth assay. The test is classed as functional.
Settings: not given
The method, boiled down:
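BACTEC radiometric MIC against M. tuberculosis H37Rv. Compounds in DMSO (1 mg/mL stock), final 50, 25, 12.5, 6.25, 3.0, 1.5 µg/mL. Inoculum 0.1 mL of a 1.0 McFarland suspension. Controls: DMSO direct control and 1:100 organism dilution. Incubated 37 °C, growth index read daily until the 1:100 control reached 30. MIC = lowest concentration with 1-day GI change below the 1:100 control.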
As for `CCCCCCCCC[S+]([O-])CC(N)=O` (single isomer, unassigned), the MIC (usually the lowest concentration found to suppress growth) amounted to 25 µg/mL (≈ 107 µM).

The test is the same for the next values; noted with them: Mycobacterium tuberculosis; read-out: MIC.
On to `C=C/C(C)=C/[C@@]1(C)SC(=O)C(C)=C1O` [THIOLACTOMYCIN], for which the MIC was determined as 25 µg/mL (≈ 119 µM). Turning to `CCCCCCCCS(=O)(=O)CC(=O)O`, the MIC was over 25 µg/mL. On to `CCOCCOCCS(=O)(=O)CC(N)=O`, for which the MIC was over 25 µg/mL.

For the compound `CCCCCCCCC[S@@+]([O-])CC(N)=O`, the MIC is 25 µg/mL (≈ 107 µM). `CCCCCCCCCC[S+]([O-])CC(N)=O` (stereo unspecified): the MIC was 6.25 µg/mL (≈ 25.3 µM). Take `CCCCCCCCCCS(=O)(=O)CC(N)=O`: the MIC was determined as 1.5 µg/mL (≈ 5.69 µM). As for `CCCCCCCCC[S+]([O-])CC(=O)OC` (single isomer, unassigned), the MIC was over 25 µg/mL.

Turning to `CCCCCCCCCCOCC(N)=O`, the MIC is over 25 µg/mL.

As for `CCCCCCCCS(=O)(=O)CC(N)=O`, the MIC came out at 6.25 µg/mL (≈ 26.6 µM). As for `NC(=O)CS(=O)(=O)CCCCCCc1ccccc1`, the MIC was found to be 12.5 µg/mL (≈ 44.1 µM). In the case of `CCCCCCCCC[S+]([O-])CC(N)=O` (racemic), the MIC came out at 25 µg/mL (≈ 107 µM). As for `NNC(=O)c1ccncc1` [ISONIAZID], the MIC is 0.1 µg/mL (≈ 0.729 µM). In the case of `CCCCCCCC[S+]([O-])CC(=O)OCc1ccccc1` (stereo unspecified), the MIC was determined as 6.25 µg/mL (≈ 20.1 µM). The same measure, in the same setting: in the case of `CCCCCCCCS(=O)(=O)NS(N)(=O)=O` it was over 25 µg/mL.

As to `NC(=O)CS(=O)(=O)CCCCc1ccccc1`, the minimal inhibitory concentration (MIC) is over 25 µg/mL.

`CC[C@@H](CO)NCCN[C@@H](CC)CO` [ETHAMBUTOL]: the MIC was determined as 2 µg/mL (≈ 9.79 µM). In the case of `CCCCCCCC[S+]([O-])CC(=O)OC` (stereo unspecified), the MIC was determined as 12.5 µg/mL (≈ 53.3 µM).

As for `CCCCCCCCCCCCS(=O)(=O)CC(N)=O`, the MIC was 12.5 µg/mL (≈ 42.9 µM). The same measure, in the same setting: then `C/C=C/C/C=C/CCC(=O)[C@H]1O[C@H]1C(N)=O` [CERULENIN], with 1.5 µg/mL (≈ 6.72 µM); and `CCCCCCCCCS(=O)(=O)CC(N)=O`, with 3 µg/mL (≈ 12 µM); and `CCCCCCCCS(=O)(=O)CC(=O)OCc1ccccc1`, with 12.5 µg/mL (≈ 38.3 µM). As to `CCCCCCCCC[S+]([O-])CC(=O)OC` (racemic), the MIC is over 25 µg/mL. For `CCCCCCCCCCCCCCCCCCS(=O)(=O)CC(N)=O`, the MIC is over 50 µg/mL. On to `CCCCCCCCCCS(=O)(=O)CCC(N)=O`, for which the MIC is over 25 µg/mL. As to `CCCCCCCCCCSCC(N)=O`, the MIC was determined as 25 µg/mL (≈ 108 µM). On to `CCCCCCCCCCS(=O)(=O)C(C)C(N)=O` (stereo unspecified), for which the MIC is over 25 µg/mL. As to `CCCCCCS(=O)(=O)CC(N)=O`, the MIC was over 50 µg/mL. Same read-out and setting: in the case of `CCCCCCC/C=C\S(=O)(=O)CC(N)=O` it was 12.5 µg/mL (≈ 50.5 µM); in that of `CCCCCCCCS(=O)(=O)NC(N)=O`, over 25 µg/mL.

For `CCCCCCCCS(=O)(=O)NS(C)(=O)=O`, the MIC is over 25 µg/mL. For `CCCCCCCCCCP(=O)([O-])CC(N)=O.[K+]`, the MIC is over 50 µg/mL. As for `CN[C@@H]1[C@H](O[C@H]2[C@H](O[C@H]3[C@H](O)[C@@H](O)[C@H](N=C(N)N)[C@@H](O)[C@@H]3N=C(N)N)O[C@@H](C)[C@]2(O)C=O)O[C@@H](CO)[C@H](O)[C@H]1O` [STREPTOMYCIN], the MIC is 2 µg/mL (≈ 3.44 µM).

Regarding `CC(C)CCCC(C)CCS(=O)(=O)CC(N)=O` (stereo unspecified), the MIC came out at 6.25 µg/mL (≈ 23.7 µM). The same measure, in the same setting: then `NC(=O)CS(=O)(=O)CCCCCc1ccccc1`, with 12.5 µg/mL (≈ 46.4 µM); and `CCCCCCCS(=O)(=O)CC(N)=O`, with over 25 µg/mL. For the compound `CC(C)CCCCCCCS(=O)(=O)CC(N)=O`, the MIC came to 1.5 µg/mL (≈ 5.69 µM). For the compound `CCCCCCC/C=C/S(=O)(=O)CC(N)=O`, the MIC was 12.5 µg/mL (≈ 50.5 µM). Consider `NC(=O)c1cnccn1` [PYRAZINAMIDE], for which the minimal inhibitory concentration (MIC) stood at 100 µg/mL (≈ 812 µM). For the compound `CCCCCCCCS(=O)(=O)CC(=O)OC`, the MIC is over 25 µg/mL. For the compound `CO[C@H]1/C=C/O[C@@]2(C)Oc3c(C)c(O)c4c(O)c(c(/C=N/N5CCN(C)CC5)c(O)c4c3C2=O)NC(=O)/C(C)=C\C=C\[C@H](C)[C@H](O)[C@@H](C)[C@@H](O)[C@@H](C)[C@H](OC(C)=O)[C@@H]1C` [RIFAMPIN], the MIC worked out at 2 µg/mL (≈ 2.43 µM).
